# In ChEMBL document CHEMBL1255303, “In vitro and in vivo antifungal activities of T-2307, a novel arylamidine” (2008):
# Calls of active or inactive are those of the source. The rule behind the calls is not given here. Starred links: 1 amine or outer side, 2 acyl side, 3 side chain; linkers in the order of their positions; H or OH if unused. Positions of bridges follow the written chain, without caps; N, C: chain ends. Non-standard residues stand in square brackets, D forms with d. Residues, ends and D or L forms follow the SMILES beside them. *: point of attachment. hTyr(3S-OH,4S-OH,3'-OSO3H) = N[C@H](C(=O)O)[C@H](O)[C@@H](O)c1ccc(O)c(OS(=O)(=O)O)c1; Orn(4R-OH,5R-OH) = O=C([C@H](C[C@@H](O)[C@@H](O)N[*:3])N[*:1])[*:2]; Pro(3S-OH,4S-Me) = C[C@H]1CN[C@H](C(=O)O)[C@H]1O; X1 = CCCCCOc1ccc(-c2cc(-c3ccc(C(=O)*)cc3)no2)cc1; Gln(3R-OH) = NC(=O)C[C@@H](O)[C@H](N)C(=O)O; Hyp = O=C(O)[C@@H]1C[C@@H](O)CN1
# Experiments:
# [1] = system: Candida albicans; assay: Antifungal activity against Candida albicans ATCC 10261 after 48 hrs by broth microdilution method; type: functional; conditions: ATCC 10261, 48 h
# Outline: (§1)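 CLSI M27-A2 (yeasts) / M38-A (moulds) broth microdilution in RPMI 1640 buffered to pH 7.0 with 0.165 M MOPS. Malassezia furfur got the same medium supplemented with glucose, bile salts, glycerol, glycerol monostearate and Tween 20. Final inoculum 0.65 × 10^3–2.5 × 10^3 CFU/ml for yeasts and 0.87 × 10^4–3.8 × 10^4 CFU/ml for filamentous fungi. Incubation at 35°C except M. racemosus and F. solani, which were held at 30°C.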
# [2] = system: Candida albicans; assay: Antifungal activity against Candida albicans TIMM 1623 after 48 hrs by broth microdilution method; type: functional; conditions: TIMM 1623, 48 h; outline: as §1
# [3] = system: Candida dubliniensis; assay: Antifungal activity against Candida dubliniensis ATCC MYA-577 after 48 hrs by broth microdilution method; type: functional; conditions: ATCC MYA-577, 48 h; outline: as §1
# [4] = system: Nakaseomyces glabratus; assay: Antifungal activity against Candida glabrata ATCC 90030 after 48 hrs by broth microdilution method; type: functional; conditions: ATCC 90030, 48 h; outline: as §1
# [5] = system: Meyerozyma guilliermondii; assay: Antifungal activity against Candida guilliermondii IFO 10279 after 48 hrs by broth microdilution method; type: functional; conditions: IFO 10279, 48 h; outline: as §1
# [6] = system: Cryptococcus neoformans; assay: Antifungal activity against Cryptococcus neoformans ATCC 90113 after 72 hrs by broth microdilution method; type: functional; conditions: ATCC 90113, 72 h; outline: as §1
# [7] = system: Malassezia furfur; assay: Antifungal activity against Malassezia furfur NBRC 0656 after 48 hrs by broth microdilution method; type: functional; conditions: NBRC 0656, 48 h; outline: as §1
# [8] = system: Trichosporon asahii; assay: Antifungal activity against Trichosporon asahii JCM 2466 after 48 hrs by broth microdilution method; type: functional; conditions: JCM 2466, 48 h; outline: as §1
# [9] = system: Aspergillus fumigatus; assay: Antifungal activity against Aspergillus fumigatus IFM 49895 after 48 hrs by broth microdilution method; type: functional; conditions: IFM 49895, 48 h; outline: as §1
# [10] = system: Aspergillus fumigatus; assay: Antifungal activity against Aspergillus fumigatus TIMM 0063 after 48 hrs by broth microdilution method; type: functional; conditions: TIMM 0063, 48 h; outline: as §1
# [11] = system: Aspergillus nidulans; assay: Antifungal activity against Aspergillus nidulans NBRC 33017 after 48 hrs by broth microdilution method; type: functional; conditions: NBRC 33017, 48 h; outline: as §1
# [12] = system: Aspergillus niger; assay: Antifungal activity against Aspergillus niger NBRC 33023 after 48 hrs by broth microdilution method; type: functional; conditions: NBRC 33023, 48 h; outline: as §1
# [13] = system: Rhizopus arrhizus; assay: Antifungal activity against Rhizopus oryzae NBRC 31005 after 24 hrs by broth microdilution method; type: functional; conditions: NBRC 31005, 24 h; outline: as §1
# [14] = system: Candida albicans; assay: Antifungal activity against Candida albicans ATCC 64550 after 47 hrs by broth microdilution method; type: functional; conditions: ATCC 64550, 47 h
# Outline: (§2)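 Fluconazole-resistant or susceptible-dose-dependent C. albicans ATCC strains were tested by broth microdilution in RPMI 1640-MOPS. Inoculum was 1.1 × 10^3–1.5 × 10^3 CFU/ml, with incubation at 35°C for about 47 h. Yeast MIC was read as about 50% turbidity decrease relative to growth control, except amphotericin B, read at complete inhibition.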
# [15] = system: Candida albicans; assay: Antifungal activity against Candida albicans ATCC 96901 after 47 hrs by broth microdilution method; type: functional; conditions: ATCC 96901, 47 h
# Outline: (§3)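 Fluconazole-resistant or susceptible-dose-dependent ATCC C. albicans strains were tested by CLSI M27-A2 broth microdilution in RPMI 1640–0.165 M MOPS, pH 7.0, with a final inoculum of 1.1–1.5 × 10^3 CFU/ml at 35°C for about 47 h. MIC was the lowest concentration with a prominent (~50%) turbidity decrease relative to growth control; amphotericin B was read at complete inhibition.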
# [16] = system: Candida albicans; assay: Antifungal activity against Candida albicans ATCC MYA-573 after 47 hrs by broth microdilution method; type: functional; conditions: ATCC MYA-573, 47 h; outline: as §3
# [17] = system: Candida albicans; assay: Antifungal activity against Candida albicans ATCC MYA-574 after 47 hrs by broth microdilution method; type: functional; conditions: ATCC MYA-574, 47 h; outline: as §2
# [18] = system: Candida albicans; assay: Antifungal activity against Candida albicans ATCC MYA-575 after 47 hrs by broth microdilution method; type: functional; conditions: ATCC MYA-575, 47 h; outline: as §3
# [19] = system: Candida albicans; assay: Antifungal activity against Candida albicans ATCC MYA-2732 after 47 hrs by broth microdilution method; type: functional; conditions: ATCC MYA-2732, 47 h; outline: as §2
# [20] = system: Pichia kudriavzevii; assay: Antifungal activity against Candida krusei clinical isolates after 48 hrs by broth microdilution method; type: functional
# Outline: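 Japanese hospital Candida isolates were tested by CLSI M27-A2 broth microdilution in RPMI 1640–MOPS, pH 7.0, with inocula of 0.57–2.5 × 10^3 CFU/ml at 35°C for about 48 h. Inocula came from 24-h potato dextrose agar cultures. MIC was the lowest concentration with about 50% turbidity reduction versus growth control (complete inhibition for amphotericin B). Range, MIC50 and MIC90 were reported.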
# [21] = system: Aspergillus fumigatus; assay: Antifungal activity against Aspergillus fumigatus clinical isolates after 48 hrs by broth microdilution method; type: functional
# Outline: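 Clinical isolates from Japanese hospitals or culture collections were tested by broth microdilution in RPMI 1640-MOPS. Inoculum was 0.57 × 10^3–2.5 × 10^3 CFU/ml for yeasts and 0.4 × 10^4–3.3 × 10^4 CFU/ml for filamentous fungi. Incubation was at 35°C for about 48 h, or 72 h where footnoted. Results were summarised as MIC range, MIC50 and MIC90.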
# [22] = system: Candida albicans; assay: Antifungal activity against Candida albicans TIMM 1623 infected ICR mouse assessed as delay in mortality of mouse at 0.2 mg/kg after 6 days; type: functional, organism-based; design: dose 0.2 mg/kg
# Outline: (§4)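 Male ICR mice, 4 weeks old and SPF, were made neutropenic with intraperitoneal cyclophosphamide. The schedule was 200 mg/kg on day −3 (day −4 for Cryptococcus) plus 100 mg/kg on day +1. Infection was by tail-vein injection of 0.2 ml suspension: C. albicans 3.0 × 10^4, C. neoformans 9.1 × 10^4, A. fumigatus conidia 8.4 × 10^4 CFU/mouse. Drugs were given subcutaneously once daily for 7 days from 2 h post-infection; controls received saline. Groups had 8–10 mice.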
# [23] = system: Aspergillus fumigatus; assay: Antifungal activity against Aspergillus fumigatus IFM 46895 infected ICR mouse assessed as delay in mortality of mouse at 1 mg/kg after 6 days; type: functional, organism-based; design: dose 1 mg/kg; outline: as §4
# [24] = system: Candida albicans; assay: Antifungal activity against Candida albicans TIMM 1623 infected ICR mouse after 6 days; type: functional; conditions: TIMM 1623, 144 h; outline: as §4
# [25] = system: Aspergillus fumigatus; assay: Antifungal activity against Aspergillus fumigatus IFM 46895 infected ICR mouse after 6 days; type: functional; conditions: IFM 46895, 144 h; outline: as §4
smiles,measurement,setting,value
"CCCCCOc1ccc(-c2cc(-c3ccc(C(=O)N[C@H]4C[C@@H](O)[C@@H](O)NC(=O)[C@@H]5[C@@H](O)[C@@H](C)CN5C(=O)[C@H]([C@H](O)CC(N)=O)NC(=O)[C@H]([C@H](O)[C@@H](O)c5ccc(O)c(OS(=O)(=O)O)c5)NC(=O)[C@@H]5C[C@@H](O)CN5C(=O)[C@H]([C@@H](C)O)NC4=O)cc3)no2)cc1 [MICAFUNGIN] (X1-[Orn(4R-OH,5R-OH)]T[Hyp][hTyr(3S-OH,4S-OH,3'-OSO3H)][Gln(3R-OH)][Pro(3S-OH,4S-Me)]; lactam 1-C)",MFC,[1],0.25 µg/mL
same,MIC,[1],0.0313 µg/mL
same,MFC,[2],4 µg/mL
same,MIC,[2],0.0625 µg/mL
same,MFC,[3],8 µg/mL
same,MIC,[3],0.125 µg/mL
same,MFC,[4],0.0313 µg/mL
same,MIC,[4],0.0313 µg/mL
same,MFC,[5],8 µg/mL
same,MIC,[5],0.5 µg/mL
same,MFC,[6],> 64 µg/mL
same,MIC,[6],> 64 µg/mL
same,MFC,[7],> 64 µg/mL
same,MIC,[7],> 64 µg/mL
same,MFC,[8],> 64 µg/mL
same,MIC,[8],> 64 µg/mL
same,MFC,[9],> 64 µg/mL
same,MIC,[9],0.0313 µg/mL
same,MFC,[10],> 64 µg/mL
same,MIC,[10],0.0156 µg/mL
same,MFC,[11],> 64 µg/mL
same,MIC,[11],0.0313 µg/mL
same,MFC,[12],> 64 µg/mL
same,MIC,[12],0.0313 µg/mL
same,MFC,[13],> 64 µg/mL
same,MIC,[13],> 64 µg/mL
same,MIC,[14],0.0625 µg/mL
same,MIC,[15],0.125 µg/mL
same,MIC,[16],0.0625 µg/mL
same,MIC,[17],0.0625 µg/mL
same,MIC,[18],0.125 µg/mL
same,MIC,[19],0.125 µg/mL
same,MIC50,[20],0.5 µg/mL
same,MIC90,[20],0.5 µg/mL
same,MIC,[21],0.0313 µg/mL
same,MIC50,[21],0.0313 µg/mL
same,MIC90,[21],0.0313 µg/mL
same,Activity,[22],Active
same,Activity,[23],Active
same,ED50,[24],0.182 mg/kg
same,ED50,[25],0.699 mg/kg
